Data published in ChEMBL document CHEMBL4177766, “Targeting a Subpocket in Trypanosoma brucei Phosphodiesterase B1 (TbrPDEB1) Enables the Structure-Based Discovery of Selective Inhibitors with Trypanocidal Activity” (J Med Chem, 2018).
The source made the active and inactive calls. No cut-off for these calls is given here.

Legend:
[1] = Selectivity ratio of Ki for full length recombinant human PDE4B1 to Ki for full length Trypanosoma brucei PDEB1
[2] = molecular target: T1, Class 1 phosphodiesterase PDEB1 (Trypanosoma brucei, UniProt Q8WQX9); test: Inhibition of full length Trypanosoma brucei PDEB1 expressed in Sf21 insect cells using cAMP as substrate by scintillation proximity assay
T1 sequence (Q8WQX9 whole entry): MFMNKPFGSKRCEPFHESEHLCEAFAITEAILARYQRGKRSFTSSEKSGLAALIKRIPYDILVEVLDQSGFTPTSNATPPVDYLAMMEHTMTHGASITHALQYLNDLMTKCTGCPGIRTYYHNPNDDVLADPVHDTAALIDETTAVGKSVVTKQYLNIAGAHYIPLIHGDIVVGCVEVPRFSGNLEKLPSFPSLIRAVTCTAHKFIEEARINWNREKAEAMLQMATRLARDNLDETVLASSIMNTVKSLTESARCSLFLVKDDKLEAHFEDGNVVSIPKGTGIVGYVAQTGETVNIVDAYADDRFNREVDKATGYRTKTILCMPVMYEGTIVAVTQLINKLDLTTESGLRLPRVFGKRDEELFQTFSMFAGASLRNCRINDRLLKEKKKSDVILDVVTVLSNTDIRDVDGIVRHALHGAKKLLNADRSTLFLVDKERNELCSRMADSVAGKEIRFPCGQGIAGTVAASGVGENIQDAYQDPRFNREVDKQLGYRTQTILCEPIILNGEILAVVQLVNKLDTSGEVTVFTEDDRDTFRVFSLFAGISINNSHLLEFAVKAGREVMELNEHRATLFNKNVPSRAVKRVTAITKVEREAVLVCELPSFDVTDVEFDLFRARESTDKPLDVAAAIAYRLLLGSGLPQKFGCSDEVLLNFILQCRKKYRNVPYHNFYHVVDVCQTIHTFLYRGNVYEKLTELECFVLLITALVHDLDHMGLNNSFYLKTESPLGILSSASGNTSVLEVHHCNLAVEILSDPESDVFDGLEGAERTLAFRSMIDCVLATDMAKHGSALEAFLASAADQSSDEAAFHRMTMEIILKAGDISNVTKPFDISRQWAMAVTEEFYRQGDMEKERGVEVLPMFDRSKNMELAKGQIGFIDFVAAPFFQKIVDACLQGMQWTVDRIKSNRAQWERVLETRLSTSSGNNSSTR
Method in brief: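 Enzyme amount set so that under 20% of substrate was consumed. Ki reported as mean ± SD of at least two independent experiments.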

[3] = molecular target: 3',5'-cyclic-AMP phosphodiesterase 4B (Homo sapiens, UniProt Q07343); test: Inhibition of full length recombinant human PDE4B1 expressed in Sf21 insect cells using cAMP as substrate by scintillation proximity assay
[4] = molecular target: T2, Class 1 phosphodiesterase PDEB1 (Trypanosoma brucei) (UniProt Q8WQX9); test: Inhibition of PDEB1 in bloodstream form of Trypanosoma brucei Lister 427 assessed as increase in intracellular cAMP levels at 0.025 uM after 5 hrs by ELISA; format: cell-based
T2 sequence (whole entry): T1 sequence (Q8WQX9 whole entry)
Method in brief: (§1)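 Log-phase bloodstream forms in HMI-9/FBS at 2 × 10^6 cells/mL, 6 mL subcultures; test drug 0.1–10 μM, reference inhibitor 0.3 μM, pentamidine 0.025 μM or no drug; 5 h at 37 °C, 5% CO2. 5 × 10^6 cells pelleted, lysed 20 min on ice in 0.1 M HCl, supernatant frozen for cAMP. Duplicates; mean of four determinations ± SEM; Student's t-test.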

[5] = molecular target: T2, Class 1 phosphodiesterase PDEB1 (Trypanosoma brucei); test: Inhibition of PDEB1 in bloodstream form of Trypanosoma brucei Lister 427 assessed as increase in intracellular cAMP levels at 0.3 uM after 5 hrs by ELISA; format: cell-based; method in brief: as §1
MRC5 = test: Cytotoxicity against human MRC5 cells assessed as decrease in cell viability after 72 hrs by resazurin assay; format: cell-based; conditions: mrc5, 72 h
Trypanosoma brucei [6] = test: Antitrypanosomal activity against trypomastigote form of Trypanosoma brucei Squib 427 assessed as parasite growth inhibition after 72 hrs by resazurin assay; format: functional, organism-based; conditions: Squib 427, 72 h
Method in brief: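 Suramin-sensitive Squib-427 bloodstream trypomastigotes grown in HMI-9 + 10% FCS at 37 °C, 5% CO2. About 1.5 × 10^4 parasites per well exposed to five concentrations (64, 16, 4, 1, 0.25 μM), DMSO ≤0.5% final. After 72 h, resazurin added and absorbance read at 540 nm 4 h later, expressed as % of blank controls. Suramin reference; IC50 from triplicate experiments, mean ± SD.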

Trypanosoma brucei [7] = test: Antitrypanosomal activity against bloodstream form of Trypanosoma brucei Lister 427 assessed as appearance of misshapen cells at 10 uM after 24 hrs by DAPI staining-based fluorescence microscopic method; format: functional, organism-based
Method in brief: (§2)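 Bloodstream-form trypanosomes seeded at 2 × 10^5 cells/mL with 10 μM drug; samples taken at 0, 6, 12 and 24 h, pelleted at 4 °C, washed in PBS pH 7.4, air-dried on slides, fixed 15 min in 4% formaldehyde/PBS, mounted with DAPI. Nuclei, kinetoplasts, cell division and morphology were scored by brightfield and fluorescence microscopy.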

Trypanosoma brucei [8] = test: Antitrypanosomal activity against bloodstream form of Trypanosoma brucei Lister 427 assessed as appearance of rounded cells with multiple flagella at 10 uM after 12 hrs by DAPI staining-based fluorescence microscopic method; format: functional, organism-based; method in brief: as §2
[9] = molecular target: T2, Class 1 phosphodiesterase PDEB1 (Trypanosoma brucei); test: Inhibition of PDEB1 in bloodstream form of Trypanosoma brucei Lister 427 assessed as increase in intracellular cAMP levels after 5 hrs by ELISA; format: cell-based; method in brief: as §1
Trypanosoma brucei [10] = test: Antitrypanosomal activity against bloodstream form of Trypanosoma brucei Lister 427 assessed as defect in cytokinesis at 10 uM after 6 hrs by DAPI staining-based fluorescence microscopic method; format: functional, organism-based; method in brief: as §2

Chain of 3',5'-cyclic-AMP phosphodiesterase 4B (Q07343 whole entry): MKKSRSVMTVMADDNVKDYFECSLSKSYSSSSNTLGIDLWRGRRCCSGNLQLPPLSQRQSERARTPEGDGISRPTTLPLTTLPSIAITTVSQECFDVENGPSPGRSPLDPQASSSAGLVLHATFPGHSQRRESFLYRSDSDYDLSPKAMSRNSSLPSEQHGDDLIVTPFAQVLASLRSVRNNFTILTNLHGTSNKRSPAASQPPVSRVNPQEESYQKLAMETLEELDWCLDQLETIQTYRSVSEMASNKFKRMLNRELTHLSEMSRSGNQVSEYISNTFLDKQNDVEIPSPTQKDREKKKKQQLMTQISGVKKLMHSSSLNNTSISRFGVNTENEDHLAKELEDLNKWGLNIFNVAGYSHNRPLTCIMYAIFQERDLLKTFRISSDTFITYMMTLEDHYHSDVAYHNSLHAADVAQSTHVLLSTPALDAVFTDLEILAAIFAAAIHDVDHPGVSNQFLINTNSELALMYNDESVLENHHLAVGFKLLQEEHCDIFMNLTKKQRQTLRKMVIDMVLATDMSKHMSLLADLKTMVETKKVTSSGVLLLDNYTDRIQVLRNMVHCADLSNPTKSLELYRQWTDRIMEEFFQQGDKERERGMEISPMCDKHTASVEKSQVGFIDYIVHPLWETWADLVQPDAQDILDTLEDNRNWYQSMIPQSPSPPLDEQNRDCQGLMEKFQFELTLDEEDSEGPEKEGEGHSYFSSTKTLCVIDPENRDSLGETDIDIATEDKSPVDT

| Compound | Ratio Ki [1] | Ki [2] | Ki [3] | also measured |
| --- | --- | --- | --- | --- |
| COc1ccc(C2=NN(C3CCCCCC3)C(=O)[C@@H]3CC=CC[C@H]23)cc1-c1ccc(C#N)cc1 (relative stereo) | 0.1 | 0.501 µM | 0.0316 µM | – |
| N=C(N)c1ccc(OCCCCCOc2ccc(C(=N)N)cc2)cc1 | – | – | – | inhibition [4]: inactive |
| COc1ccc(C2=NN(C(C)C)C(=O)[C@@H]3CC=CC[C@H]23)cc1-c1ccc(C(=O)N2CCC[C@@H]2C(N)=O)cc1 (racemic) | 18 | – | – | – |
| COc1ccc(C2=NN(C3CCCCCC3)C(=O)[C@@H]3CC=CC[C@H]23)cc1-c1ccc(C(=O)NCC(=O)N(C)C)cc1 (relative stereo) | 4 | 0.794 µM | 3.16 µM | – |
| COCCNC(=O)CNC(=O)c1ccc(-c2cc(C3=NN(C4CCCCCC4)C(=O)[C@@H]4CC=CC[C@H]34)ccc2OC)cc1 (relative stereo) | 8 | 0.501 µM | 3.98 µM | – |
| COCCNC(=O)c1ccc(-c2cc(C3=NN(C4CCCCCC4)C(=O)[C@@H]4CC=CC[C@H]34)ccc2OC)cc1 (relative stereo) | 7 | 0.316 µM | 2 µM | – |
| COc1ccc(C2=NN(C3CCCCCC3)C(=O)[C@@H]3CC=CC[C@H]23)cc1OCCCCOc1ccc(-c2nnn[nH]2)cc1 | – | – | 0.000631 µM | inhibition [5]: Active |
| COc1ccc(C2=NN(C3CCCCCC3)C(=O)[C@H]3CC=CC[C@@H]23)cc1-c1ccc(C(=O)NCC(N)=O)cc1 | – | 3.98 µM | 50.1 µM | – |
| O=C(Nc1c(Cl)cncc1Cl)c1ccc(OC(F)F)c(OCC2CC2)c1 [ROFLUMILAST] | – | 3.16 µM | – | – |
| COc1ccc(C2=NN(C3CCCCCC3)C(=O)[C@@H]3CC=CC[C@H]23)cc1-c1cccc(C(=O)O)c1 (relative stereo) | 2 | 7.94 µM | 12.6 µM | – |
| COc1ccc(C2=NN(C3CCCCCC3)C(=O)[C@@H]3CC=CC[C@H]23)cc1-c1ccc(C(=O)N2CC[C@@H](O)C2)cc1 (racemic) | 9 | – | – | – |
| COc1ccc(C2=NN(C3CCCCCC3)C(=O)[C@@H]3CC=CC[C@H]23)cc1-c1ccc(C(=O)N2CCC[C@@H]2C(N)=O)cc1 (racemic) | 13 | – | – | – |
| COc1ccc(C2=NN(C3CCCCCC3)C(=O)[C@@H]3CC=CC[C@H]23)cc1-c1ccc(C(N)=O)cc1 (relative stereo) | 1 | 0.158 µM | 0.158 µM | – |
| COc1ccc(C2=NN(C(C)C)C(=O)[C@@H]3CC=CC[C@H]23)cc1-c1ccc(C(=O)N2CC[C@@H](O)C2)cc1 (racemic) | 15 | – | – | – |
| COc1ccc(C2=NN(C3CCCCCC3)C(=O)[C@@H]3CC=CC[C@H]23)cc1-c1ccc(C(=O)NCC(=O)NCCO)cc1 (relative stereo) | 7 | 0.398 µM | 3.16 µM | – |
| COc1ccc(C2=NN(C3CCCCCC3)C(=O)[C@@H]3CC=CC[C@H]23)cc1-c1ccc(C(=O)N2CC(=O)N(C)C2)cc1 (relative stereo) | 1.4 | – | – | – |
| COc1ccc(C2=NN(C3CCCCCC3)C(=O)[C@@H]3CC=CC[C@H]23)cc1-c1ccc(C(=O)NCCNC(C)=O)cc1 (relative stereo) | 5 | 0.794 µM | 3.98 µM | – |
| CNC(=O)CNC(=O)c1ccc(-c2cc(C3=NN(C4CCCCCC4)C(=O)[C@@H]4CC=CC[C@H]34)ccc2OC)cc1 (relative stereo) | 6 | 0.398 µM | 2.51 µM | – |
| COc1ccc(C2=NN(C3CCCCCC3)C(=O)[C@@H]3CC=CC[C@H]23)cc1-c1ccc(C(=O)N2CNC(=O)C2)cc1 (relative stereo) | 1 | – | – | – |
| COc1ccc(C2=NN(C(C)C)C(=O)[C@@H]3CC=CC[C@H]23)cc1-c1ccc(C(=O)NCC(N)=O)cc1 (relative stereo) | – | 0.1 µM | 2 µM | CC50 (MRC5): 35 µM; IC50 (Trypanosoma brucei [6]; read-out: IC50): 6.7 µM |
| Cc1ccc(C(=O)Nc2ccc(S(=O)(=O)O)c3cc(S(=O)(=O)O)cc(S(=O)(=O)O)c23)cc1NC(=O)c1cccc(NC(=O)Nc2cccc(C(=O)Nc3cc(C(=O)Nc4ccc(S(=O)(=O)O)c5cc(S(=O)(=O)O)cc(S(=O)(=O)O)c45)ccc3C)c2)c1 [SURAMIN] | – | – | – | IC50 (Trypanosoma brucei [6]; read-out: pIC50 (converted)): 0.0398 µM |
| COc1ccc(C2=NN(C3CCCCCC3)C(=O)[C@@H]3CC=CC[C@H]23)cc1-c1ccc(C(=O)NCC(=O)NC(C)C)cc1 (relative stereo) | 4 | 2 µM | 6.31 µM | – |
| COc1ccc(C2=NN(C3CCCCCC3)C(=O)[C@@H]3CC=CC[C@H]23)cc1-c1ccc(C(=O)O)cc1 (relative stereo) | 5 | 1.58 µM | 7.94 µM | – |
| COc1ccc(C2=NN(C3CCCCCC3)C(=O)[C@@H]3CC=CC[C@H]23)cc1-c1ccc(C(=O)N2CCC(=O)C2)cc1 (relative stereo) | 3 | – | – | – |
| COc1ccc(C2=NN(C3CCCCCC3)C(=O)[C@@H]3CC=CC[C@H]23)cc1-c1ccc(C(=O)NCCC(N)=O)cc1 (relative stereo) | 2 | 0.501 µM | 1 µM | – |
| COc1ccc(C2=NN(C3CCCCCC3)C(=O)[C@@H]3CC=CC[C@H]23)cc1-c1ccc(C(=O)N(C)CC(N)=O)cc1 (relative stereo) | 7 | 0.398 µM | 2.51 µM | – |
| COc1ccc(C2=NN(C3CCCCCC3)C(=O)[C@@H]3CC=CC[C@H]23)cc1-c1ccc(C(=O)NCC(N)=O)cc1 (relative stereo) | – | – | – | Activity (Trypanosoma brucei [7]): Active; Activity (Trypanosoma brucei [8]): Active; CC50 (MRC5): 36 µM; inhibition [9]: Dose-dependent effect; Activity (Trypanosoma brucei [10]): Active; IC50 (Trypanosoma brucei [6]; read-out: IC50): 5.5 µM |
